# “Also recorded” adds a separate entry of the source. Marks after values point to notes of the source that are not given here.
# Columns and labels:
# [1] = test system: CD1 mice; settings: cited from earlier work
# [2] = molecular target: mouse MOR-1 (Mus musculus, UniProt P42866); test: [125I]BNtxA competition binding, CHO cell membranes, MOR-1; settings: for Ki: read-out: Ki MOR-1, [125I]BNtxA 0.1 nM, CHO membranes, mouse MOR-1; for fold higher MOR-1 affinity than corresponding 14-OH-epoxymorphinan analog: 6 vs 19, 16 vs 1, 17 vs 20; for selectivity for MOR-1 over 6TM/E11 sites: ratio of Ki
# How it was run: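 Mouse MOR-1 clone stably expressed in CHO cells; membranes incubated 90 min at 25 °C in 50 mM potassium phosphate buffer, pH 7.4, with 5 mM MgSO4, no blockers. Filtration through glass-fibre filters, three washes with ice-cold 50 mM Tris-HCl, pH 7.4. Nonspecific binding with 8 μM levallorphan, subtracted from total. Ki by nonlinear regression. Protein measured by Lowry method.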
# [3] = test system: CD1 mice; test: radiant heat tail flick analgesia; format: in vivo, mouse; settings: for tail flick analgesia (CI), ED50 / antinociception in vivo (in words): sc; for tail flick analgesia (CI), ED50: 30 min after dosing, mice, 95% CI or ± SEM; for antinociception in vivo (in words) / fold higher analgesic potency than morphine: tail flick; for fold higher analgesic potency than morphine: systemic (sc)
# [4] = molecular target: 6TM/E11 (Mus musculus, UniProt P42866); format: binding; settings: for Ki: read-out: Ki 6TM/E11, [125I]BNtxA 0.1 nM, mouse brain, CTAP, DPDPE, U50,488 blockers at 200 nM; for fold lower 6TM/E11 affinity than 1: compared with 1
# How it was run: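 Membrane homogenates of whole brain from wild-type mice. Blockers at 200 nM: CTAP for MOR-1, U50,488H for KOR-1 and DPDPE for DOR-1.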
# [5] = molecular target: mouse DOR-1 (Mus musculus, UniProt P32300); test: [125I]BNtxA competition binding, CHO cell membranes, DOR-1; settings: for Ki: read-out: Ki DOR-1, [125I]BNtxA 0.1 nM, CHO membranes, mouse DOR-1; for fold higher DOR-1 affinity than corresponding 14-OH-epoxymorphinan analog: 6 vs 19, 16 vs 1, 17 vs 20; for selectivity for DOR-1 over 6TM/E11 sites: ratio of Ki
# How it was run: (§1)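 Membranes from CHO cells stably expressing the murine receptor clone, with no blockers, were incubated for 90 min at 25 °C in 50 mM potassium phosphate buffer (pH 7.4) with 5 mM MgSO4. Samples were then filtered on glass-fiber filters and washed with ice-cold 50 mM Tris-HCl (pH 7.4). Nonspecific binding was set with levallorphan 8 μM. Ki came from nonlinear regression. The 6TM/E11 comparison used mouse whole-brain membranes with CTAP, U50,488H and DPDPE, each at 200 nM.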
# [6] = molecular target: mouse KOR-1 (Mus musculus, UniProt P33534); test: [125I]BNtxA competition binding, CHO cell membranes, KOR-1; settings: for Ki: read-out: Ki KOR-1, [125I]BNtxA 0.1 nM, CHO membranes, mouse KOR-1; for fold higher KOR-1 affinity than corresponding 14-OH-epoxymorphinan analog: 6 vs 19, 16 vs 1, 17 vs 20; for selectivity for KOR-1 over 6TM/E11 sites: ratio of Ki
# How it was run: as §1
# [7] = test system: mice; test: conditioned place preference/aversion; format: in vivo, mouse; settings: 2 days; for place conditioning response to drug alone: 16 1 mg/kg sc, morphine 10 mg/kg ip, U50,488 30 mg/kg ip, cocaine 10 mg/kg sc; for effect of pretreatment on cocaine-conditioned place preference: 16 1 mg/kg sc 10 min prior to cocaine 10 mg/kg sc
# [8] = molecular target: DOR-1 (Mus musculus, UniProt P32300)
# [9] = test system: C57BL/6J, MOR-1 KO or KOR-1 KO mice; settings: C57BL/6J mice, sc
# [10] = doses 30 times the antinociceptive ED50
# [11] = molecular target: MOR-1 (Mus musculus, UniProt P42866)
# [12] = molecular target: KOR-1 (Mus musculus, UniProt P33534); test: [35S]GTPγS binding assay, KOR-1; format: biochemical
smiles,measurement,setting,value
"O=C(N[C@@H]1CC[C@@]2(O)[C@H]3Cc4ccc(O)c5c4[C@@]2(CCN3CC2CC2)[C@H]1O5)c1cccc(I)c1 [Compound 1, 3-Iodobenzoyl-β-naltrexamine, reference compound]",antinociception ED50,[1]; introduction,0.39 mg/kg
same,Ki,[2],0.11 ± 0.02 nM
same,"tail flick analgesia (CI), ED50",[3],"0.39 (0.15, 0.58) mg/kg"
same,Ki,[4],0.16 ± 0.04 nM
same,Ki,[5],0.24 ± 0.05 nM
same,Ki,[6],0.03 ± 0.001 nM
"C=CCN1CC[C@]23c4c5ccc(O)c4O[C@H]2[C@H](NC(=O)c2cccc(I)c2)C=C[C@H]3[C@H]1C5 [Compound 17, 17-Allyl-3-hydroxy-4,5α-epoxy-7,8-en-6-β-[(3′-iodo)benzamido]-morphinan]",fold higher MOR-1 affinity than corresponding 14-OH-epoxymorphinan analog,[2],6.5 fold
same,selectivity for MOR-1 over 6TM/E11 sites,[2],23 fold
same,Ki,[2],0.034 ± 0.006 nM
same,"tail flick analgesia (CI), ED50",[3],"0.53 (0.45, 0.59) mg/kg"
same,antinociception in vivo (in words),[3],equipotent to both 1 and 20
same,fold lower 6TM/E11 affinity than 1,[4],4.9 fold
same,fold lower 6TM/E11 affinity than 20,[4]; compared with 20,3.1 fold
same,Ki,[4],0.78 ± 0.1 nM
same,fold higher DOR-1 affinity than corresponding 14-OH-epoxymorphinan analog,[5],6.7 fold
same,selectivity for DOR-1 over 6TM/E11 sites,[5],2 fold
same,Ki,[5],0.39 ± 0.0041 nM
same,fold higher KOR-1 affinity than corresponding 14-OH-epoxymorphinan analog,[6],3.6 fold
same,selectivity for KOR-1 over 6TM/E11 sites,[6],35 fold
same,Ki,[6],0.022 ± 0.0043 nM
"COc1ccc2c3c1O[C@H]1[C@H](NC(=O)c4cccc(I)c4)C=C[C@H]4[C@@H](C2)N(C)CC[C@@]341 [Compound 5, 17-Methyl-3-methoxy-4,5α-epoxy-7,8-en-6-β-[(3′-iodo)-benzamido]-morphinan]",Ki,[2],1.2 ± 0.48 nM
same,"tail flick analgesia (CI), ED50",[3],>10 mg/kg
same,Ki,[4],61 ± 7.7 nM
same,Ki,[5],49 ± 6.4 nM
same,Ki,[6],10 ± 3.5 nM
"COC(=O)[C@H]1[C@@H](OC(=O)c2ccccc2)C[C@@H]2CC[C@H]1N2C [cocaine, reference compound]",place conditioning response to drug alone,[7],significant place preference
"O=C(N[C@@H]1C=C[C@H]2[C@H]3Cc4ccc(O)c5c4[C@@]2(CCN3CCc2ccccc2)[C@H]1O5)c1cccc(I)c1 [Compound 15, 17-Phenethyl-3-hydroxy-4,5α-epoxy-7,8-en-6-β-[(3′-iodo)-benzamido]-morphinan]",selectivity for MOR-1 over 6TM/E11 sites,[2],159 fold
same,Ki,[2],0.088 ± 0.028 nM
same,"tail flick analgesia (CI), ED50",[3],"1.3 (1.03, 2.2) mg/kg"
same,fold higher analgesic potency than morphine,[3],~ 3 fold
same,Ki,[4],14 ± 3.2 nM
same,selectivity for DOR-1 over 6TM/E11 sites,[5],108 fold
same,Ki,[5],0.13 ± 0.032 nM
same,selectivity for KOR-1 over 6TM/E11 sites,[6],100 fold
same,Ki,[6],0.14 ± 0.022 nM
"CN1CC[C@]23c4c5ccc(O)c4O[C@H]2[C@@H](O)C=C[C@H]3[C@H]1C5 [morphine, reference compound]","tail flick analgesia, ED50",[1],4.96 ± 0.96^f mg/kg
same,place conditioning response to drug alone,[7],significant conditioned place preference
"O=C(N[C@@H]1C=C[C@H]2[C@H]3Cc4ccc(O)c5c4[C@@]2(CCN3CC2CC2)[C@H]1O5)c1cccc(I)c1 [Compound 16, 17-Cyclopropylmethyl-3-hydroxy-4,5α-epoxy-7,8-en-6-β-[(3′-iodo)benzamido]-morphinan]",agonist efficacy at DOR-1 (in words),[8]; [35S]GTPγS,full agonist eficacy
same,EC50,"[8]; read-out: EC50 DOR-1, [35S]GTPγS stimulation",0.41 ± 0.11 nM
same,Emax (% stimulation) DOR-1,[8]; relative to DPDPE at 100 nM,88 ± 0.38 % stimulation
same,antinociception ED50 (95% confidence interval),[9],0.22 (0.17–0.29) mg/kg
same,seizures,[10],not observed to produce seizures
same,fold higher MOR-1 affinity than corresponding 14-OH-epoxymorphinan analog,[2],5 fold
same,selectivity for MOR-1 over 6TM/E11 sites,[2],22 fold
same,Ki,[2],0.021 ± 0.0034 nM
same,"antinociception after pretreatment with NOP antagonist J-113,397","[3]; CD1 mice, 16 0.5 mg/kg sc, J-113,397 30 mg/kg sc 15 min before, listed as 16 (MP1104)",No change in the antinociceptive efiect; also recorded: insensitive
same,antinociception after pretreatment with DOR-1 antagonist NTI,"[3]; CD1 mice, 16 0.5 mg/kg sc, NTI 20 mg/kg sc 15 min before, listed as 16 (MP1104)",attenuated the antinociceptive effects; also recorded: partially antagonized
same,antinociception after pretreatment with both norBNI and NTI,"[3]; CD1 mice, 16 0.5 mg/kg sc, listed as 16 (MP1104)",fully prevented antinociception; also recorded: eliminated the antinociceptive response
same,antinociception after pretreatment with KOR-1 antagonist norBNI,"[3]; CD1 mice, 16 0.5 mg/kg sc, norBNI 10 mg/kg sc 24 h before, listed as 16 (MP1104)",attenuated the antinociceptive effects; also recorded: partially antagonized
same,antinociception after pretreatment with MOR-1 antagonist β-FNA,"[3]; CD1 mice, 16 0.5 mg/kg sc, β-FNA 40 mg/kg sc 24 h before, listed as 16 (MP1104)",did not alter anti-nociception; also recorded: insensitive
same,"tail flick analgesia (CI), ED50",[3],0.33 ± 0.09 mg/kg
same,fold higher analgesic potency than morphine,[3]; listed as 16 (MP1104),15 fold
same,fold higher analgesic potency than morphine,[3]; listed as MP1104,approximately 15 fold
same,fold lower 6TM/E11 affinity than 1,[4],3 fold
same,Ki,[4],0.47 ± 0.009 nM
same,agonist efficacy at MOR-1 (in words),"[11]; [35S]GTPγS, listed as 16 (MP1104)",full agonist eficacy; also recorded: full agonism
same,EC50,"[11]; read-out: EC50 MOR-1, [35S]GTPγS stimulation",0.21 ± 0.03 nM
same,Emax (% stimulation) MOR-1,[11]; relative to DAMGO at 100 nM,103 ± 2.5 % stimulation
same,effect of pretreatment on cocaine-conditioned place preference,[7]; listed as 16 (MP1104),prevented significant place preference produced by cocaine; also recorded: prevented cocaine-conditioned place preference; also recorded: abolished cocaine preference; also recorded: effectively blocked cocaine-conditioned place preference
same,effect of pretreatment on cocaine-conditioned place preference,[7]; listed as MP1104,prevented the reward behavior associated with cocaine
same,place conditioning response to drug alone,[7]; listed as 16 (MP1104),neither conditioned place preference nor aversion; also recorded: did not produce conditioned place preference or aversion; also recorded: produced neither preference nor aversion; also recorded: lacks rewarding and dysphoric properties
same,place conditioning response to drug alone,[7]; listed as MP1104,did not cause place aversion or preference
same,fold higher DOR-1 affinity than corresponding 14-OH-epoxymorphinan analog,[5],3 fold
same,selectivity for DOR-1 over 6TM/E11 sites,[5],6 fold
same,Ki,[5],0.08 ± 0.019 nM
same,fold higher KOR-1 affinity than corresponding 14-OH-epoxymorphinan analog,[6],4.7 fold
same,selectivity for KOR-1 over 6TM/E11 sites,[6],73 fold
same,Ki,[6],0.0064 ± 0.002 nM
same,agonist efficacy at KOR-1 (in words),[12]; [35S]GTPγS,full agonist eficacy
same,EC50,"[12]; read-out: EC50 KOR-1, [35S]GTPγS stimulation",0.027 ± 0.002 nM
same,Emax (% stimulation) KOR-1,"[12]; relative to U50,488H at 100 nM",104 ± 2.3 % stimulation
"CN1CC[C@]23c4c5ccc(O)c4O[C@H]2[C@H](NC(=O)c2cccc(I)c2)C=C[C@H]3[C@H]1C5 [Compound 6, 17-Methyl-3-hydroxy-4,5α-epoxy-7,8-en-6-β-[(3′-iodo)-benzamido]-morphinan]",fold higher MOR-1 affinity than corresponding 14-OH-epoxymorphinan analog,[2],26 fold
same,Ki,[2],0.037 ± 0.0051 nM
same,"tail flick analgesia (CI), ED50",[3],"6.31 (4.6, 8.5) mg/kg"
same,antinociception in vivo (in words),[3],potent antinociception
same,Ki,[4],27 ± 18 nM
same,fold higher DOR-1 affinity than corresponding 14-OH-epoxymorphinan analog,[5],3 fold
same,Ki,[5],0.88 ± 0.08 nM
same,fold higher KOR-1 affinity than corresponding 14-OH-epoxymorphinan analog,[6],224 fold
same,Ki,[6],0.21 ± 0.046 nM
